Yeast life ext: yeast lifespan extension; S. cerevisiae growth with nicotinamide, OD615; deaD strain in restrictive glucose medium; inhibition of the nicotinamide effect, % at 10 µM; 130,000 tested, 0.68% active;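 active means inhibition above a set limit, placed 3 SD over the median of all compounds, cut at about 26% in these data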
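Test system – modified budding yeast, DeaD strain · Compound – single dose 10 µM compound, 0.25% DMSO · Times – culture preincubation 4 h, compound exposure 48 h, both 30 °C · Detection – optical density (absorbance) at 615 nm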
RBBP9 inhibitor: inhibitors of human serine hydrolase RBBP9. O75884. recombinant RBBP9, FP-Rh probe fluorescence polarization. 220,000 tested, 0.2% active. inhibition, % at 7.94 µM;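 active means inhibition above the campaign mean of all tested compounds plus 3 SD, cut at about 14% in these data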
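Assay system: recombinant human RBBP9; Reagent: Serine-hydrolase probe FP-Rh, 375 nM pre-mixing; Doses: 7.94 µM single dose, 0.794% DMSO; Incubation: 30 min then 45 min, 25 °C; Detection: fluorescence polarization (mP), excitation 525 nm, emission 598 nm; Evaluation: percent inhibition from mP, scaled between DMSO and no-protein wells.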
BB579 growth dn: chemicals that inhibit yeast BB579 growth in restrictive medium (lifespan-shortening candidates) | S. cerevisiae BB579 growth, OD615, 48 h | 140,000 tested, 0.51% active | inhibition, % at 10 µM;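 active means inhibition above a set limit, 3 SD over the mean compound inhibition, cut at about 44% in these data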
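Assay system: S. cerevisiae DeaD strain BB579 yeast. Medium: CSMM-D restrictive synthetic medium containing dextrose (glucose). Times: 4 h cell preincubation, 48 h compound exposure, 30 °C humidified. Signal: OD615 turbidity measurement. Benchmarks: positive control amphotericin B 10 µg/mL.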
NCF1 inh: p47phox (human) inhibition; inhibition, % at 24.7 µM; p47phox/p22phox peptide binding, fluorescence polarization, 2 h; AID 1274; 220,000 tested, 0.53% active; P14598;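 active means inhibition above about 30%, limit read from the data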
Target sequence (P14598 whole entry, looked up): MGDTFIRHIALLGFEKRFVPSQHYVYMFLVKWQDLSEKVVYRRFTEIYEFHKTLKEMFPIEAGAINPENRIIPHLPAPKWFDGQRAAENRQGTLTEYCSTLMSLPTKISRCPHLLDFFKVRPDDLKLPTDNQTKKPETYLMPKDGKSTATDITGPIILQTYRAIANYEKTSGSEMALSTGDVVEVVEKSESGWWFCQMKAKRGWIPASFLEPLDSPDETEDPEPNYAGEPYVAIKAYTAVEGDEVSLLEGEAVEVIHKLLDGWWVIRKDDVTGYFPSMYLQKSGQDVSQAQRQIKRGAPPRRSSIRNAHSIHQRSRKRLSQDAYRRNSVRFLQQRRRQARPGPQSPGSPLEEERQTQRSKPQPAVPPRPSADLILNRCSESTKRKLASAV
TbHK1 inh: T. brucei hexokinase 1 inhibition | 220,000 tested, 0.11% active | inhibition, % at 10 µM | recombinant TbHK1, G6PDH-coupled NADH A340;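 active means inhibition of 50% or more in the single-dose primary screen; inactive means inhibition below 50%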
sdo1 growth: compounds rescuing growth of sdo1-depleted yeast, bone marrow failure model; S. cerevisiae sdo1-depleted JHY4D growth rescue, OD600 30 h; active compounds read high; pdr5 snq2 efflux-pump mutant strain; z-score at 10 µM; 140,000 tested, 0.21% active; AID 817;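 active means z-score above 3 at both the 24 hr and the 30 hr optical density reads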
Numbers stand for hits; - = inactive; . = not tested or not shown; + = active, no number. An excerpt weighted towards active compounds, which were near 1.6% of everything screened.

SMILES	Yeast life ext	RBBP9 inhibitor	BB579 growth dn	NCF1 inh	TbHK1 inh	sdo1 growth
O=c1c(-c2ccccc2)c(O)c2c(n1-c1ccccc1)CCCC2	-	-	-	-	-	-
CN1CCN(C2=Cc3cc(Cl)ccc3Sc3cc(F)ccc32)CC1	.	-	98	-	-	-
Cc1ccc(S(=O)(=O)N2CCCCC2)cc1NC(=O)C1CCCO1 (stereo not drawn)	.	-	.	-	-	.
O=C1CCC/C(=N\NC(=O)COc2ccc(Cl)cc2)C1	.	-	.	-	-	.
O=C(NNC(=O)c1cccnc1)NC1CCCCC1	.	-	.	-	-	.
CCCn1c(Nc2nc3ccccc3n2C)nc2ccccc21	-	-	90	-	-	-
S=C(Nc1ccc2cn[nH]c2c1)Nc1ccccc1Cl	37	-	-	-	-	-
CCOC(=O)NC(=O)/C(C=Nc1ccc(Cl)cc1)=C(\C)O	.	-	.	-	-	.
O=c1c2ccccc2nc2sc3ccccc3n12	-	-	85.3	-	-	-
COc1ccccc1NC(C#N)c1ccccc1OCc1ccccc1 (stereo not drawn)	30.5	-	-	-	-	-
C=CCc1c(C)nc(N2CCSCC2)[nH]c1=O	.	-	.	-	-	.
O=C1c2ccccc2-c2nnc(-c3ccc(F)cc3)cc21	.	-	.	45.8	-	.
CCC(=O)c1ccc(OC(C)C(=O)NC2(C#N)CCCCC2)cc1 (stereo not drawn)	.	-	.	-	-	.
CCOC(=O)N1C(=O)C2(CCCCC2)N(c2ccccc2Cl)C1=S	37	-	-	-	-	-
CN(C)c1nc(-c2cccs2)cc(C(F)(F)F)c1C#N	.	-	.	58	-	.
O=C1c2ccccc2C(=O)N1OCc1ccccc1	72	-	-	-	-	-
CCNC(=O)COC(=O)c1cc(C)n(-c2ccccc2)c1C	.	-	.	-	-	.
Cc1cccc(N2CCN(C(=S)Nc3ccc4nc(N5CCN(C)CC5)cc(C)c4c3)CC2)c1C	.	-	.	44.3	-	.
Cc1ccc(C(=O)COC(=O)c2ccc(-c3cnc4ccccc4n3)cc2)cc1C	-	-	-	-	-	-
CC(=O)Nc1ccc(S(=O)(=O)N2CCN(CCN3CCOCC3)CC2)cc1Cl	.	-	.	-	-	.
COCC(=O)N(C)c1nnc(-c2ccc([N+](=O)[O-])cc2)s1	-	-	-	35	-	-
COc1ccc(/C=C/C(=O)NCc2cn(C)nc2C)cc1COc1ccc(Cl)cc1Br	-	-	-	-	-	-
N#Cc1nc(COc2ccc(F)cc2)oc1N1CCC(Cc2ccccc2)CC1	-	-	-	50	-	-
CCCC(=N)C1=C(O)CC(CC(C)SCC)CC1=O (stereo not drawn)	-	-	-	-	-	-
COc1ccc2nc(/C=N/NC(=O)CCCCCNC(=O)OC(C)(C)C)ccc2c1	.	-	.	-	-	.
SMILES	Yeast life ext	RBBP9 inhibitor	BB579 growth dn	NCF1 inh	TbHK1 inh	sdo1 growth
CNC(=S)NNC(=O)CNc1ccc(C)c(Cl)c1	.	-	.	+	-	.
CCOC(=O)/C(C(=O)Nc1ccccc1Cl)=C1/NC(C)(C)Cc2ccccc21	-	-	-	-	-	-
CCCCc1nnc(NC(=O)C(=O)OCC)s1	.	-	.	-	-	.
O=C(CSc1nnc(CNC(=O)c2c(F)cccc2Cl)o1)Nc1ccc2c(c1)OCO2	.	-	.	31.1	-	.
COc1ccc(C(CNC(=O)c2cccc(Br)c2)N2CCCC2)cc1 (stereo not drawn)	123	-	-	-	-	-
Cc1ccccc1NC(=O)c1sc(Cl)nc1-c1ccccc1	-	-	-	68	-	-
COCc1ccc(CN2CCCC(CO)(Cc3ccccc3)C2)o1 (stereo not drawn)	.	-	.	-	-	.
COc1ccc2[nH]c3c(Cl)ncnc3c2c1	-	-	56.0	-	-	-
COC(=O)CSc1nc2ccccn2c(=O)c1C=O	.	-	.	-	-	.
Cc1cc(C(=O)O)ccc1N/C=C1\CCCC(C)C1=O (stereo not drawn)	-	-	-	-	-	-
O=C(Nc1cc([N+](=O)[O-])ccc1F)c1cccs1	-	-	-	75	-	-
Cn1cc(/C=C(\C#N)C(=O)Nc2cccc([N+](=O)[O-])c2)c2ccccc21	.	-	.	37	-	.
